Results taken from ChEMBL document CHEMBL1147384, “Cytotoxic diterpenoids from the brown alga Dilophus ligulatus” (1993).
In brackets after ≈: the same amount, converted by molar mass.

How the values were obtained:
Type in all cases: functional
Details in all cases: read-out: ED50 (the source's name)
KB = test: Cytotoxicity against human KB cells
Summary of the method: (§1)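 Run under the lab's standard cytotoxicity protocols with mercaptopurine as the positive standard. Activity is given as ED50 in μg/ml. Cells were human nasopharynx carcinoma KB, human lung carcinoma NSCLC-N6, murine leukemia P-388, and P-388/DOX, a P-388 line expressing the multidrug-resistance (mdr) gene.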

P388 [1] = test: Cytotoxicity against mouse doxorubicin-resistant P388 cells; summary of the method: as §1
P388 [2] = test: Cytotoxicity against mouse P388 cells; summary of the method: as §1
[3] = Cytotoxicity against human NSCLC-N6 cells; summary of the method: as §1

`CC(=O)O[C@H]1C[C@H](C)[C@H]2C[C@H]2C2=C(COC2=O)[C@H]1[C@H](C)CCC=C(C)C` [ACETOXYCRENULIDE] gave an EC50 (KB) of over 10 µg/mL, an EC50 (P388 [1]) of over 10 µg/mL and an EC50 (P388 [2]) of over 10 µg/mL. For the same compound, the EC50 [3] was over 10 µg/mL.

`CC(=O)O[C@@H]1C(=O)C2C1CC/C=C(\C)CC[C@@H]2[C@H](C)CCC=C(C)C` (some centres undefined) [ACETYLCORIACENONE] showed an EC50 (KB) of over 10 µg/mL, an EC50 (P388 [1]) of over 10 µg/mL and an EC50 (P388 [2]) of 4.4 µg/mL (≈ 12.7 µM). The EC50 [3] was 5.4 µg/mL (≈ 15.6 µM).

Work on `CC(=O)O/C=C1/CC/C=C(\C)C[C@@H]2OC(=O)[C@H]1[C@H]2[C@@H](C)CCC=C(C)C` [DILOPHOLIDE] yielded an EC50 (KB) of 1.5 µg/mL (≈ 4.16 µM), an EC50 (P388 [1]) of 12 µg/mL (≈ 33.3 µM) and an EC50 (P388 [2]) of 0.5 µg/mL (≈ 1.39 µM). For the same compound, the EC50 [3] was 3.3 µg/mL (≈ 9.15 µM).

Work on `CC(=O)OC[C@H]1/C(C=O)=C\C/C=C(\C)C[C@H](O)[C@@H]1[C@@H](C)CCC=C(C)C` [HYDROXYACETYLDICTYOLAL] yielded an EC50 (KB) of 2.1 µg/mL (≈ 5.79 µM), an EC50 (P388 [1]) of 9.3 µg/mL (≈ 25.7 µM) and an EC50 (P388 [2]) of 3.9 µg/mL (≈ 10.8 µM). The EC50 [3] was 10 µg/mL (≈ 27.6 µM).

Work on `CC(=O)O[C@H]1C(=O)C2C1CC/C=C(\C)CC[C@@H]2[C@H](C)CCC=C(C)C` (some centres undefined) [ISOACETYLCORIACENONE] yielded an EC50 (KB) of over 10 µg/mL, an EC50 (P388 [1]) of over 10 µg/mL and an EC50 (P388 [2]) of 6 µg/mL (≈ 17.3 µM). For the same compound, the EC50 [3] was 6.82 µg/mL (≈ 19.7 µM).

Work on `Sc1ncnc2nc[nH]c12` [MERCAPTOPURINE ANHYDROUS] yielded an EC50 (KB) of 0.54 µg/mL (≈ 3.55 µM), an EC50 (P388 [1]) of 0.25 µg/mL (≈ 1.64 µM) and an EC50 (P388 [2]) of 0.7 µg/mL (≈ 4.6 µM). For the same compound, the EC50 [3] was 0.76 µg/mL (≈ 4.99 µM).
